In the library only some 2.4% were active in any assay of this set; here they are far more common.
MT1-MMP act inh: blockers of MT1-MMP proenzyme processing, primary screen, HT1080 RFP-PRO-GFP cells, GFP/RFP fluorescence; GFP/RFP ratio fluorescence, overnight; percent of plate control window, DMSO zero; GFP/RFP ratio change, % at 20 µM; AID 651647, 2012; Matrix metalloproteinase-14 (Homo sapiens), P50281; 360,000 compounds, 0.061% hits;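 active = GFP/RFP ratio change of at least 30% with cell ATP level not reduced by more than half and red fluorescence within 50% of control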
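Material – HT1080 RFP-PRO-GFP cells · Control set – DMSO wells and RFP-L50D-GFP cells · Incubation – overnight cell settling, then overnight compound exposure, 37 °C, 5% CO2 · Compound dosing – single-point 20 µM compound, 1% DMSO · Read-out – GFP/RFP fluorescence ratio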
SENP1 inh: human SENP1 catalytic domain inhibitors, primary screen, biochemical, FRET, uHTS | Sentrin-specific protease 1 (Homo sapiens), Q9P0U3 | recombinant SENP1 catalytic domain, CyPet-SUMO1-YPet FRET cleavage | inhibition, % at 10 µM | 360,000 compounds, 0.21% hits | AID 624204, 2012;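 active = inhibition at least 30% at 10 µM, raw YFP signal under a set limit, fluorescence ratio 0.5 to 1.5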
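Test system: hSENP1 catalytic domain, recombinant; Amount: 20 pM final SENP1 enzyme; Medium: Tris pH 8 buffer plus EDTA, NaCl, BME, BSA, NP40, catalase; Schedule: 50 min enzyme reaction, room temperature, light-protected; Technique: FRET fluorescence in CFP and YFP emission channels; Controls: no-enzyme wells low, DMSO-plus-enzyme wells high control.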
DAGLB inh: DAGLB lipase inhibitors, primary screen, biochemical, fluorescence, HTS; HEK293T DAGLB membrane lysate, EnzChek fluorogenic substrate; inhibition, % at 5.17 µM; 340,000 compounds, 0.059% hits; AID 504411, 2011; in the data active = inhibition above about 34%
NRP1-CendR mod: modulators of CendR peptide binding to NRP-1, primary screen, biochemical, fluorescence polarization, uHTS; Neuropilin-1 (Homo sapiens), O14786; FAM-RPARPAR peptide binding to NRP-1; inhibition, % at 25 µM; 360,000 compounds, 0.85% hits; AID 602438, 2012;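 active = inhibition or corrected inhibition above about 18%, plus a signal ratio from 0.5 to 1.5, limit read from the data, passing the limit was not always enough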
Target sequence (O14786 whole entry, looked up): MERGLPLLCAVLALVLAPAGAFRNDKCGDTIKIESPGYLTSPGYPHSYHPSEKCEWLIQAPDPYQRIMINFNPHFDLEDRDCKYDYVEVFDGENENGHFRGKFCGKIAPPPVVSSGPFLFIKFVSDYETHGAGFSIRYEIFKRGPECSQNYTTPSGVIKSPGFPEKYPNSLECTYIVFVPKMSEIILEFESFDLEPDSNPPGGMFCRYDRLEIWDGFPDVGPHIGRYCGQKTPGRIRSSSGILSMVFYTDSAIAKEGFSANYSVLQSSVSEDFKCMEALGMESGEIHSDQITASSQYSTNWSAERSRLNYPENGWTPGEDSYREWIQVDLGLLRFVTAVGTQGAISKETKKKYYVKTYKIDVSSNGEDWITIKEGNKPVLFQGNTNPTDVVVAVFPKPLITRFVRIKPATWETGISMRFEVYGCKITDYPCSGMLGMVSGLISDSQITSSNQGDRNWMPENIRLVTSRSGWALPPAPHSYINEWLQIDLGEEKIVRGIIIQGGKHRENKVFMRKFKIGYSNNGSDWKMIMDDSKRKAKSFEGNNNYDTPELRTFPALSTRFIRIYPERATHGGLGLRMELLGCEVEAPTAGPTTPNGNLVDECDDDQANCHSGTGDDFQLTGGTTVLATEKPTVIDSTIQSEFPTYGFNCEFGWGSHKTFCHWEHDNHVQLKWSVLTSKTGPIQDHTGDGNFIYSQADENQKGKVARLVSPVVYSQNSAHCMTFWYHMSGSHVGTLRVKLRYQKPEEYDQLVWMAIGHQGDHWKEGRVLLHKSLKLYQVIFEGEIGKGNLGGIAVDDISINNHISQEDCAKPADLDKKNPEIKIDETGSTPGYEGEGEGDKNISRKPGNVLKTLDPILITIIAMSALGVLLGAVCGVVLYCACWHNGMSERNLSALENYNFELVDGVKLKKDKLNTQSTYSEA
beta cell repl: inducers of MIN6 beta-cell proliferation, primary screen, ATP luminescence, uHTS | AID 2380, 2010 | proliferation, % at 10 µM | MIN6 cells proliferation, ATPlite luminescence, 48 h; cells starved in 0.2% serum; 100% = growth in 10% serum | 330,000 compounds, 0.29% hits;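 active = compounds whose signal lies at least 3.5 SD above the mean of all wells on their plate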
Myeloid diff 2: induction of myeloid progenitor differentiation, primary screen, cell-based, flow cytometry, MLPCN library | 360,000 compounds, 1% hits | calls only at 10 µM | ER-HoxA9 myeloid progenitors, lysozyme-GFP differentiation;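 active = normalized GFP-positive differentiation at or above the plate's own cutoff, the solvent-only control mean plus 3 SD; inconclusive = no clear call, values can overlap the other calls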;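 note: cells exposed to compound for four days before flow analysis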
Myeloid diff CP1: inducers of myeloid progenitor differentiation, confirmation, cell-based, GFP/Mac1 flow cytometry, cherry pick 01; shares compounds with Myeloid diff 2; ER-HoxA9 myeloid progenitors, GFP/Mac1 double-positive flow; calls only; 2,300 compounds, 2% hits; AID 651706, 2012;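 active = share of green or green-and-red cells above 9 and 9% in run 1 or 4 and 3% in run 2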
GFP autofluor: compound fluorescence in myeloid differentiation counter-screen; 2,300 compounds, 7.4% hits; shares compounds with Myeloid diff 2; AID 651707; ER-HoxA9 myeloid progenitors, no estrogen, GFP autofluorescence flow cytometry; vehicle wells 0%, positive control 100%; fluorescence response, % (test concentration not listed);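 active = over 5% cells positive for green fluorescent reporter, or over 2% positive for both it and APC stain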
Each line names hits and unclear results; the compound was inactive in the other large screens (follow-up assays come after a bar, where shown).

COc1cc(N)c(Cl)cc1C(=O)OCC(=O)Nc1cccnc1Cl	none
O=C(OCCN1C(=O)c2ccccc2C1=O)c1cc2ccccc2o1	none
c1ccc(NC2=Nc3ccccc3CC2)cc1	Myeloid diff 2 active | Myeloid diff CP1 inactive | GFP autofluor inactive
CC(C)N1C(=O)S/C(=C\c2ccc(-c3ccc(Cl)c(C(=O)O)c3)o2)C1=O	none
O=C(CCSCc1cccc(Cl)c1)NCCc1ccc(Cl)cc1	none
NC(=O)C1CCN(C(=O)c2ccco2)CC1	none | Myeloid diff CP1 inactive | GFP autofluor inactive
c1cc2c(cc1NC1CCCCCC1)OCO2	Myeloid diff 2 active | Myeloid diff CP1 inactive | GFP autofluor inactive
O=c1[nH][nH]c(-c2ccccc2O)c1C(C[N+](=O)[O-])c1ccc(Cl)cc1Cl (stereo unspecified)	none | Myeloid diff CP1 inactive | GFP autofluor inactive
COc1cc(C2c3cc4c(cc3OC(NCc3ccccc3)C2C)OCO4)cc(OC)c1OC (stereo unspecified)	Myeloid diff 2 inconclusive (no result: beta cell repl)
Cc1ccc(CCNC(=O)CCS(=O)(=O)c2cc3c(cc2C)NC(=O)CO3)cc1	none | Myeloid diff CP1 inactive | GFP autofluor inactive
Cc1cc(-c2cccs2)c2c(n1)sc1c(=O)[nH]c(=O)[nH]c12	none | Myeloid diff CP1 inactive | GFP autofluor 36
Cc1ccnc(NC(=O)c2cccc(NC(=O)CC3SC(N4CCCCC4)=NC3=O)c2)c1 (stereo unspecified)	none
CC(=O)c1c(O)cc(=O)n(-c2ccccc2)c1-c1ccc(C)cc1	none | Myeloid diff CP1 inactive | GFP autofluor inactive
O=C(O)COc1ccc(C(=O)Cc2ccc3c(c2)OCCCO3)c(O)c1	none | Myeloid diff CP1 inactive | GFP autofluor inactive
CC(O)C(=O)N/N=C/c1ccccc1C(=O)O (stereo unspecified)	none | Myeloid diff CP1 inactive | GFP autofluor inactive
Cc1ccccc1C(=O)c1cccn1CC(=O)NCCCc1ccccc1	none
COc1ccc(NC2=C(NC(C)=O)C(=O)c3ccccc3C2=O)cc1	Myeloid diff 2 active | Myeloid diff CP1 active | GFP autofluor inactive
CC(C)(CN1CCCC1)NS(=O)(=O)c1ccccc1	none | Myeloid diff CP1 inactive | GFP autofluor inactive
COc1cccc(OCc2cc(C(=O)N(C)C3CCCCC3)no2)c1	none (no result: beta cell repl)
CCn1ncc(C2=NOC(C(=O)Nc3cc(OC)c(Cl)cc3OC)C2)c1C (stereo unspecified)	none | Myeloid diff CP1 inactive | GFP autofluor inactive
Cc1cc(NC(=O)c2cc(C)on2)n(-c2ccccc2)n1	none
CCCCn1nc2cc(C(=O)NCc3ccccc3)ccc2c1OCC	none
COc1ccc(Cl)cc1CN1CCN(c2nc(C)cc(C)c2C#N)CC1	none
CC(C)(C)c1cc(Cl)c(O)c(NC(=S)NC(=O)c2cccnc2)c1	Myeloid diff 2 active | Myeloid diff CP1 inactive | GFP autofluor inactive
Cc1cc(Br)c(S(=O)(=O)n2nnc3ccccc32)cc1C	none | Myeloid diff CP1 inactive | GFP autofluor inactive
CS(=O)(=O)c1ccc2nc(NC(=O)CS(=O)(=O)Cc3ccccc3)sc2c1	Myeloid diff 2 active | Myeloid diff CP1 inactive | GFP autofluor inactive
Cc1c(OCC(=O)NCc2ccccn2)ccc2c(-c3ccccc3)cc(=O)oc12	Myeloid diff 2 active | Myeloid diff CP1 inactive | GFP autofluor inactive
